Calls of active or inactive are those of the source. The calls are words filed in the database; no cut-off is given here.
Experiments:
MC-38 = experiment: Cytotoxicity against mouse C38 cells assessed as zone units at 15 ug/disk by disk diffusion soft agar assay; format: functional
Summary of the method: (§1)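 Disk diffusion soft agar colony formation assay at 15 μg/disk; cytotoxicity read as zone units. Cells: L1210 murine leukemia, C38 murine colon, CFU-GM normal bone marrow. Samples called solid tumor selective when the solid tumor zone exceeds the normal-cell or leukemia zone by more than 250 units.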

[1] = Cytotoxicity against mouse CFU-GM cells assessed as zone units at 15 ug/disk by disk diffusion soft agar assay; format: cell-based; summary of the method: as §1
A10 [2] = experiment: Antimicrofilament activity in rat A10 cells assessed as loss of microfilament at 1 ug/ml by rhodamine-phalloidin staining; format: functional, cell-based
Summary of the method: (§2)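 A-10 rat aortic smooth muscle cells treated with compound, then fixed; microfilament network scored as loss, additional loss, total loss, or cell loss, at the concentration given in each line.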

A10 [3] = experiment: Antimicrofilament activity in rat A10 cells assessed as loss of microfilament at 2.5 ug/ml by rhodamine-phalloidin staining; format: functional, cell-based; summary of the method: as §2
A10 [4] = experiment: Antimicrofilament activity in rat A10 cells assessed as total loss of microfilament at 5 ug/ml by rhodamine-phalloidin staining; format: functional, cell-based; summary of the method: as §2
L1210 = experiment: Cytotoxicity against mouse L1210 cells assessed as zone units at 15 ug/disk by disk diffusion soft agar assay; format: functional; summary of the method: as §1
A10 [5] = experiment: Antimicrofilament activity in rat A10 cells assessed as loss of microfilament at 10 ug/ml by rhodamine-phalloidin staining; format: functional, cell-based; summary of the method: as §2
A10 [6] = experiment: Antimicrofilament activity in rat A10 cells assessed as cell loss at 10 ug/ml by rhodamine-phalloidin staining; format: functional, cell-based; summary of the method: as §2
A10 [7] = experiment: Antimicrofilament activity in rat A10 cells assessed as loss of microfilament at 15 ug/ml by rhodamine-phalloidin staining; format: functional, cell-based; summary of the method: as §2
A10 [8] = experiment: Antimicrofilament activity in rat A10 cells assessed as cell loss at 15 ug/ml by rhodamine-phalloidin staining; format: functional, cell-based; summary of the method: as §2
A10 [9] = experiment: Antimicrofilament activity in rat A10 cells assessed as total loss of microfilament at 25 ug/ml by rhodamine-phalloidin staining; format: functional, cell-based; summary of the method: as §2
A10 [10] = experiment: Antimicrofilament activity in rat A10 cells assessed as cell loss at 25 ug/ml by rhodamine-phalloidin staining; format: functional, cell-based; summary of the method: as §2

| Structure (SMILES) | Activity (MC-38) | Activity [1] | Activity (A10 [2]) | Activity (A10 [3]) | Activity (A10 [4]) | Activity (L1210) | Activity (A10 [5]) | Activity (A10 [6]) | Activity (A10 [7]) | Activity (A10 [8]) | Activity (A10 [9]) | Activity (A10 [10]) |
| --- | --- | --- | --- | --- | --- | --- | --- | --- | --- | --- | --- | --- |
| CC[C@@H]1C(C)=C[C@@H]2/C=C/C[C@H](C)/C=C(\C)[C@@H](O)[C@@H](O)/C=C/C(=O)[C@]23C(=O)N[C@@H]([C@H](C)c2c[nH]c4ccccc24)[C@H]13 | 400 Zone units | 500 Zone units | Active | Active | Active | 500 Zone units | – | – | – | – | – | – |
| CC[C@@H]1C(C)=C[C@@H]2/C=C/C[C@H](C)/C=C(\C)[C@@H](O)C(=O)/C=C/C(=O)[C@]23C(=O)N[C@@H]([C@H](C)c2c[nH]c4ccccc24)[C@H]13 | 350 Zone units | 250 Zone units | – | – | – | 250 Zone units | – | – | – | – | – | – |
| CC[C@@H]1C(C)=C[C@@H]2/C=C/C[C@H](C)/C=C(\C)CC/C=C/C(=O)[C@]23C(=O)N[C@@H]([C@H](C)c2c[nH]c4ccccc24)[C@H]13 | 150 Zone units | – | – | – | – | – | Active | Active | Active | Active | Active | Active |

From ChEMBL document CHEMBL1158824, “Using jasplakinolide to turn on pathways that enable the isolation of new chaetoglobosins from Phomospis asparagi” (J Nat Prod, 2005)
